In ChEMBL document CHEMBL1139318, “Tyrosinase inhibitory effects of 1,3-diphenylpropanes from Broussonetia kazinoki” (Bioorg Med Chem, 2009):
pIC50, pKi: −log10 of the molar value.

Columns and labels:
Tyrosinase [1] = molecular target: T1, Tyrosinase (Agaricus bisporus, UniProt O42713); assay: Inhibition of monophenolase activity of mushroom tyrosinase using as L-tyrosine substrate by Lineweaver-Burke plot based kinetic assay
T1 sequence (O42713 whole entry): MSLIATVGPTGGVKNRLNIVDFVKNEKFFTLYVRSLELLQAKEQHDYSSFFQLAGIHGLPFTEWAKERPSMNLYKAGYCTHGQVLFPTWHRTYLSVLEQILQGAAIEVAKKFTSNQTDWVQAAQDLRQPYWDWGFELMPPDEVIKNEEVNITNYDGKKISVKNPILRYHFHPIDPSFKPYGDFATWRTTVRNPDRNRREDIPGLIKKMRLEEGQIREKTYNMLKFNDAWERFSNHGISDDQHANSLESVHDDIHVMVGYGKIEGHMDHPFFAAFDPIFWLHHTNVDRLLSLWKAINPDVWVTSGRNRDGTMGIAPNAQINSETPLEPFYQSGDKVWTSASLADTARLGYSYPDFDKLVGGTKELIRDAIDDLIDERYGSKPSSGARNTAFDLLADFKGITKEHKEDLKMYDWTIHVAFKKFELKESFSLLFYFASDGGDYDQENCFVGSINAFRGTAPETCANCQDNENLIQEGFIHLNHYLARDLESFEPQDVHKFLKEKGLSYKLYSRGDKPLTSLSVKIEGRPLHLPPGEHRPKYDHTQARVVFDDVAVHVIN

Tyrosinase [2] = molecular target: T1, Tyrosinase; assay: Inhibition of mushroom tyrosinase by kinetic based assay; settings: read-out: Ki(app)
Outline: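 Time-dependent assay with L-tyrosine substrate in 0.25 M phosphate buffer (pH 6.8) at 30 °C. Activity was monitored continuously for 15 min, giving 20 points at 30 s intervals, at several inhibitor concentrations and fixed substrate. kobs came from the slow-binding equation or from ln(residual activity) versus preincubation time. k3, k4 and Kiapp came from kobs versus [I] by the Morrison–Walsh method, using nonlinear regression.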

Tyrosinase [3] = molecular target: T1, Tyrosinase; assay: Inhibition of monophenolase activity of mushroom tyrosinase using as L-tyrosine substrate
Outline: (§1)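 Mushroom tyrosinase (144 units) was added to 0.25 M phosphate buffer (pH 6.8) with substrate: L-tyrosine for monophenolase or L-DOPA for diphenolase. Substrate was added as 200 µL of a 2.7 mM L-tyrosine or 5.4 mM L-DOPA stock. Samples were 10 mM EtOH stocks. Dopachrome formation was read at 475 nm at 30 °C. Runs were triplicate, and IC50 came from a logistic curve fit.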

Tyrosinase [4] = molecular target: T1, Tyrosinase; assay: Inhibition of diphenolase activity of mushroom tyrosinase using as L-DOPA substrate; outline: as §1
Tyrosinase [5] = molecular target: T1, Tyrosinase; assay: Inhibition of diphenolase activity of mushroom tyrosinase using as L-DOPA substrate by Lineweaver-Burke plot based kinetic assay
Outline: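 Diphenolase kinetics used 0.25 M phosphate buffer (pH 6.8) at 30 °C, reading dopachrome at 475 nm. L-DOPA concentration was varied at several fixed inhibitor concentrations. Reciprocal velocity was plotted against 1/[L-DOPA] (Lineweaver–Burk), and inhibition type and Ki were read from the line pattern.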

Row | pKi (Tyrosinase [1]) | pKi (Tyrosinase [2]) | pIC50 (Tyrosinase [3]) | pIC50 (Tyrosinase [4]) | pKi (Tyrosinase [5]) | Structure (SMILES)
1 | 5.04 | 6.06 | 4.75 | 4.57 | 4.81 | C=CC(C)(C)c1cc(CCCc2cc(O)c(O)c(CC3OC3(C)C)c2CC=C(C)C)c(O)cc1O (stereo not drawn) [KAZINOL S]
2 |  |  | 3.99 | < 3.70 |  | C=CC(C)(C)c1cc(CCCc2cc(O)c3c(c2CC=C(C)C)CC(C(C)(C)O)O3)c(O)cc1O (stereo not drawn) [KAZINOL T]

The next lines start with the compound.

Row | Structure (SMILES) | pKi (Tyrosinase [1]) | pKi (Tyrosinase [2]) | pIC50 (Tyrosinase [3]) | pIC50 (Tyrosinase [4]) | pKi (Tyrosinase [5])
3 | CC(C)=CCc1cc(CCCc2ccc(O)cc2O)ccc1O [BROUSSONIN C] | 6.64 | 7.31 | 6.37 | 6.24 | 6.54
4 | C=CC(C)(C)c1cc(CCCc2cc(O)c(O)c(CC=C(C)C)c2CC=C(C)C)c(O)cc1O [KAZINOL C] | 4.97 |  | 4.81 | 4.64 | 4.95
5 | C=CC(C)(C)c1cc(CCCc2cc(O)c3c(c2CC=C(C)C)CCC(C)(C)O3)c(O)cc1O [KAZINOL D] |  |  | 3.78 | < 3.70 | 
6 | CC(C)=CCc1c(CCCc2ccc(O)cc2O)cc(O)c(O)c1CC=C(C)C [KAZINOL F] | 6.39 | 6.74 | 6.02 | 5.77 | 6.11
